Source: PubChem BioAssay
Sampled rows, rich in hits. Any-hit rate of the full collection: about 1.8%.
Rin1 Abl inh = inhibitors of Rin1-Abl protein binding, primary screen, biochemical, TR-FRET; inhibition, % at 7.35 µM; AID 588664, 2011; hit rate 0.4% among 360,000; in the data active means inhibition above about 5%, passing the limit was not always enough
TbMetRS inhib = T. brucei MetRS inhibitors, primary screen, biochemical, luminescence; inhibition, % at 11.9 µM; purified T. brucei MetRS, ATP depletion, Kinase-Glo luminescence; methionyl-tRNA synthetase (Trypanosoma brucei brucei); AID 624268, 2012; hit rate 0.4% among 360,000;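 active means inhibition above a per-plate cutoff of the control wells' mean inhibition plus 3 SD, cut at about 5.5% in these data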;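 further: 0% = DMSO wells median and 100% = median of wells with control inhibitor compound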
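Dosing: 11.9 µM compound single dose, 0.9% DMSO; Assay system: purified T. brucei MetRS enzyme; Measured by: Kinase-Glo luciferase luminescence reporting remaining unconsumed ATP; Schedule: 15 min plus 2 h at 25 °C.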
PG9 Ab binder = binders of HIV-1 gp120 antibody PG9, primary screen, biochemical, TR-FRET | HIV-1 gp120 / PG9 antibody interaction | TR-FRET gp120-PG9 antibody binding | inhibition, % at 6.7 µM | hit rate 0.43% among 360,000; in the data active means inhibition above about 8.5%
Rev-erbA mod = modulators of Rev-erb alpha DNA binding, primary screen, biochemical, FITC-DNA, fluorescence polarization, uHTS. Rev-erbα–FITC-DNA binding, 90 min. AID 1259318, 2017. hit rate 0.79% among 370,000. activity, % at 10 µM;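 active means activity above about 14%, limit read from the data; passing the limit was not always enough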;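 further: 0% = DMSO wells with 35 nM protein and 100% = DMSO wells with 750 nM protein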
Target sequence (P20393 whole entry, looked up): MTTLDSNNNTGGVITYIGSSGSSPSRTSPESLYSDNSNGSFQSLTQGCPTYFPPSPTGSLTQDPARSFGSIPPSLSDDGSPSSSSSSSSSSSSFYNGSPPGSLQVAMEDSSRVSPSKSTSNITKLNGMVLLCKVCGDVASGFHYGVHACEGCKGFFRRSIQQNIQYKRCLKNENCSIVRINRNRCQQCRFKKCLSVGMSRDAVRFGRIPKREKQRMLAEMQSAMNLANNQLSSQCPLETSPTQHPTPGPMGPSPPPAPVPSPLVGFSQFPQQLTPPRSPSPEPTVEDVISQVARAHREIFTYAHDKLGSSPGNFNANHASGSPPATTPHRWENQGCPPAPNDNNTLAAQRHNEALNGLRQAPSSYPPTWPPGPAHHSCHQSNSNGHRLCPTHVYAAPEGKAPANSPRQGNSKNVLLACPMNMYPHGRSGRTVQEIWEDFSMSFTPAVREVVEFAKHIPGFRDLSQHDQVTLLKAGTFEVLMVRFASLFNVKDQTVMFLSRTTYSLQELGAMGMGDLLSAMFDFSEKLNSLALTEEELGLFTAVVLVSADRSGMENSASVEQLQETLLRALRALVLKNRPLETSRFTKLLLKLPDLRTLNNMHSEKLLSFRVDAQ
PG9 binder conf = binders of anti-gp120 antibody PG9, confirmation, biochemical, TR-FRET. hit rate 90% among 1,500. TR-FRET PG9 antibody binding. inhibition, % at 6.7 µM. shares compounds with PG9 Ab binder. AID 651571, 2012; in the data active means inhibition above about 9%
PGV04 counter = binders of control antibody PGV04, counter-screen for PG9 antibody binder project, biochemical, TR-FRET, distinct HIV envelope site | shares compounds with PG9 Ab binder | inhibition, % at 6.7 µM | hit rate 95% among 1,500 | TR-FRET PGV04 antibody-gp120 binding | AID 651604, 2012; in the data active means inhibition above about 9.5%
NR1D1 mod conf = modulators of Rev-erb alpha DNA binding, confirmation, biochemical, FITC-DNA, fluorescence polarization, single point; shares compounds with Rev-erbA mod; 90 min; activation, % at 25 µM; hit rate 61% among 3,000; AID 1259319, 2017;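 active means activation at or above a set limit, or at least 3 SD above the negative control mean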;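 further: 0% = 35 nM protein with DMSO and 100% = 750 nM protein high control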
RORg DNA counter = modulation of RORgamma DNA binding, dose response, counter-screen for Rev-erb alpha modulator project, biochemical, fluorescence polarization, FITC-DNA; shares compounds with Rev-erbA mod; purified RORgamma protein-FITC-DNA binding; IC50, µM; hit rate 8% among 910;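 active means Compounds whose fitted half-maximal concentration for disrupting protein-DNA binding is below 10 micromolar; the record names Rev-erb in its text, so the target is in doubt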
Starred values were filed as active, the others as inactive.

`CCc1nc(SCC(=O)NCc2ccco2)c2c3c(sc2n1)CCCC3` gave Rin1 Abl inh -43.8, TbMetRS inhib 0.3, PG9 Ab binder 57.0*, Rev-erbA mod 46.1*, PG9 binder conf 42.2*, PGV04 counter 64.3*, NR1D1 mod conf 55.3* and RORg DNA counter >40.
`COc1ccc(NC(=O)CSc2nc(C)cc(=O)[nH]2)cc1OC` gave Rev-erbA mod -2.0.
Screening CCCC1Cc2c(sc3nc(SC)nc(N)c23)CO1 (configuration not stated) returned Rin1 Abl inh -2.0, TbMetRS inhib 0.1, PG9 Ab binder 15.8*, Rev-erbA mod 23.6, PG9 binder conf 18.4* and PGV04 counter 34.2*.
`Cc1ccccc1OCC(=O)Nc1ccc2c(c1)C(=O)c1ccccc1C2=O` gave Rin1 Abl inh -3.1, TbMetRS inhib -1.4, PG9 Ab binder 25.1*, Rev-erbA mod 272.8*, PG9 binder conf 73.0*, PGV04 counter 91.4*, NR1D1 mod conf 220.8* and RORg DNA counter 6.87*.
`C/C(=N/OC(=O)c1ccc(C)cc1)C(=O)c1ccc(Br)cc1` gave Rin1 Abl inh 2.2, TbMetRS inhib 0.0, PG9 Ab binder -1.9 and Rev-erbA mod 3.6.
Screening O=C(NCC(c1ccccc1Cl)N1CCCC1)c1ccc(N2CCCC2=O)cc1 (configuration not stated) returned Rin1 Abl inh -6.5, TbMetRS inhib -0.4, PG9 Ab binder -1.4 and Rev-erbA mod 1.2.
Screening O=C1C(=O)N(Cc2cccnc2)C(c2ccccn2)/C1=C(/O)c1ccc(Br)cc1 (configuration not stated) returned Rin1 Abl inh -0.5, TbMetRS inhib -0.1, PG9 Ab binder 11.4*, Rev-erbA mod -3.2, PG9 binder conf 18.0* and PGV04 counter 22.7*.
O=C(CSc1nc2ccccc2c(=O)[nH]1)NCc1ccc(Cl)cc1 was read as Rin1 Abl inh 2.6, TbMetRS inhib 1.9, PG9 Ab binder 12.3*, Rev-erbA mod -0.7, PG9 binder conf 24.1* and PGV04 counter 27.4*.
`O=C(Cn1nc(-c2ccccc2)ccc1=O)NCCc1cccc(F)c1` gave Rev-erbA mod -5.9.
For CCN(CC(=O)NC(C)C)Cc1nc2c(Br)cc(Br)cc2c(=O)[nH]1 the results were Rin1 Abl inh -11.6, TbMetRS inhib -0.3, PG9 Ab binder 23.5*, Rev-erbA mod 4.9, PG9 binder conf 39.9* and PGV04 counter 52.4*.
Cc1cccc(NC(=O)CNC(=O)CCc2nc3sc4c(c3c(=O)[nH]2)CCCC4)c1C was read as Rin1 Abl inh 0.8, TbMetRS inhib -0.3, PG9 Ab binder 21.7*, Rev-erbA mod -15.8, PG9 binder conf 21.4* and PGV04 counter 40.3*.
For Cc1cnc(C(=O)N(CCCn2ccnc2)C2C(=O)Nc3ccccc3N=C2c2ccccc2)cn1 (configuration not stated) the results were Rin1 Abl inh 0.1, TbMetRS inhib -0.4, PG9 Ab binder -1.3 and Rev-erbA mod -7.3.
CCCCSc1nc(SCC(=O)NCc2ccco2)c2c3c(sc2n1)COC(C)(CC)C3 (configuration not stated) was read as Rin1 Abl inh -11.8, TbMetRS inhib 0.1, PG9 Ab binder 11.7*, Rev-erbA mod 39.6*, PG9 binder conf 10.5*, PGV04 counter 16.6* and NR1D1 mod conf 28.0*.
`COc1ccc(CNC(=O)CCCn2c(=S)[nH]c3cc4c(cc3c2=O)OCO4)cc1` gave Rin1 Abl inh -3.1, TbMetRS inhib 0.0, PG9 Ab binder 25.9*, Rev-erbA mod 56.4*, PG9 binder conf 17.0*, PGV04 counter 20.8*, NR1D1 mod conf 35.9* and RORg DNA counter >40.
Screening O=C(Cn1c(CC(=O)N2CCCC2)nc2ccccc21)NCc1ccccc1 returned Rin1 Abl inh 5.4, TbMetRS inhib -0.3, PG9 Ab binder -2.2 and Rev-erbA mod -5.1.
Cc1cc(-n2c(SCC(=O)Nc3ccc(F)c(F)c3)nc3n[nH]c(C)c3c2=N)ccc1Cl was read as Rin1 Abl inh -27.3, TbMetRS inhib 0.3, PG9 Ab binder 21.4*, Rev-erbA mod 50.6*, PG9 binder conf 6.4, PGV04 counter 8.5 and NR1D1 mod conf 27.2*.
Screening O=C(O)c1cc(O)c(O)c(O)c1 returned Rev-erbA mod -6.9.
Screening CCCCCCCCNC(=O)C1CSCCS(=O)(=O)N1Cc1ccc(F)cc1 (configuration not stated) returned Rev-erbA mod -0.9.
Screening COC(=O)Cn1c(=NC(=O)c2ccc(OC)c(OC)c2)sc2cc(OC)ccc21 returned Rin1 Abl inh 1.6, TbMetRS inhib -0.8, PG9 Ab binder 32.8*, Rev-erbA mod 64.0*, PG9 binder conf 60.7*, PGV04 counter 75.0*, NR1D1 mod conf 31.4* and RORg DNA counter >40.
Screening CCC(C(=O)NC1CCCC1)N(C(=O)c1snc(C(N)=O)c1N)c1ccc(OC)cc1 (configuration not stated) returned Rin1 Abl inh -0.3, TbMetRS inhib -0.7, PG9 Ab binder 33.9*, Rev-erbA mod 17.5*, PG9 binder conf 15.2*, PGV04 counter 41.1* and NR1D1 mod conf -3.2.
Screening O=C(Cn1c(=S)[nH]c2ccccc2c1=O)N1CCc2ccccc2C1 returned Rin1 Abl inh -2.1, TbMetRS inhib -1.5, PG9 Ab binder 32.1*, Rev-erbA mod 34.8*, PG9 binder conf 33.0*, PGV04 counter 51.4* and NR1D1 mod conf 22.8*.
For O=C1NC2CCCCC2C(=O)N1OS(=O)(=O)c1ccccc1 (configuration not stated) the results were Rin1 Abl inh 2.8, TbMetRS inhib 0.2, PG9 Ab binder 1.0 and Rev-erbA mod 1.0.
CCN1C(=O)c2cccc3c(Cl)ccc1c23 was read as Rin1 Abl inh 3.8, TbMetRS inhib 1.7, PG9 Ab binder -2.1 and Rev-erbA mod 3.4.
